Shown is part of a subset that was picked to be rich in hits.
GASC1 inh: blocks human GASC-1 (KDM4C) demethylase activity | GST-KDM4C 2-372, H3K9me3 peptide, LANCE TR-FRET | inhibition, % at 12.5 µM | hit rate 0.15% among 96,000 | AID 720574;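 active means mean replicate inhibition above about 25%, with at least 55% of replicates also reaching it, limit read from the data, passing the limit was not always enough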
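reagent = H3K9me3 peptide substrate, Fe(II), 2-oxoglutarate | system = GST-tagged GASC-1 (JMJD2C) catalytic fragment, aa 2-372 | amount = enzyme final amount 10 nM | read-out = Fall in 671/618 emission ratio as inhibition | medium = HEPES buffer, pH 7.5, plus ascorbate | schedule = 30 min reaction, 60 min detection, RT | measured by = LANCE TR-FRET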
IDH1 mut inh: inhibitors of human IDH1 R132H | O75874 | IDH1 R132H reductase, diaphorase/resazurin fluorescence, 60 min | inhibition, % at 10 µM | hit rate 0.18% among 70,000; in the data active means inhibition above about 34%;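 further: 0% = DMSO and 100% = no enzyme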
Target sequence (O75874 whole entry R132H): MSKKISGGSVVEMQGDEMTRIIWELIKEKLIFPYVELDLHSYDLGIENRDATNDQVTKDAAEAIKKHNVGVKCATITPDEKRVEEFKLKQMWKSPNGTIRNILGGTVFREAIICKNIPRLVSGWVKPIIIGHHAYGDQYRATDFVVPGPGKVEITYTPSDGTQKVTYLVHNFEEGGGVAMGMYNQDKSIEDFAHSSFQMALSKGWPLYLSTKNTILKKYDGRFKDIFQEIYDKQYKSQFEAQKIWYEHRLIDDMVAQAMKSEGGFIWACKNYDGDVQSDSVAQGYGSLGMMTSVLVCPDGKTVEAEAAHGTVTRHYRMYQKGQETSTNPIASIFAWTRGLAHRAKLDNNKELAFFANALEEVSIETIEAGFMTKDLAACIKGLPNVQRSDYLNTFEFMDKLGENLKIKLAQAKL
* hit, by the source's call; nt = no result given.

SMILES	GASC1 inh	IDH1 mut inh
COC(=O)C[C@@H]1C[C@@H]2c3cc(NC(=O)Nc4ccccc4F)ccc3O[C@@H]2[C@@H](CO)O1	41*	81*
CC(C)N(C(=O)NC(=O)c1ccc(F)cc1F)C(C)C	nt	0
CO[C@H]1CN(C)C(=O)c2cc(NC(C)=O)ccc2OC[C@@H](C)N(C(=O)CC2CC2)C[C@H]1C	38*	85*
COCCNC(=O)C[C@H]1C[C@@H]2c3cc(N(C)C)ccc3O[C@@H]2[C@H](CO)O1	17	-2
CCN1/C(=C2\C(=O)N=C(C)N2c2ccccc2)C=Cc2ccc(C)cc21	nt	1
CO[C@H]1CN(C)C(=O)c2cc(NC(=O)c3cccc(F)c3)ccc2OC[C@@H](C)N(C(C)=O)C[C@@H]1C	1	0
COc1ccccc1/C=C/C(=O)N1CCCC(c2ccccc2)C1 (stereo not drawn)	nt	-4
Cc1ccc(C(C)C)c(OC(=O)CS(=O)c2ccc(C(F)(F)F)cc2[N+](=O)[O-])c1 (stereo not drawn)	nt	1
CSc1nc(SCC(=O)N(c2ccccc2)c2ccccc2)c2c3c(sc2n1)CCC3	nt	1
COC(=O)C[C@@H]1C[C@H]2c3cc(N(C)C)ccc3O[C@H]2[C@@H](CO)O1	nt	-2
CN(C)CC#Cc1ccc([C@@H]2[C@@H](CO)N3CCCCN(S(=O)(=O)c4ccccc4)C[C@@H]23)cc1	32*	nt
CO[C@H]1CN(C)C(=O)c2ccc(NC(=O)c3ccccc3)cc2OC[C@@H](C)N(C)C[C@@H]1C	0	0
CN(C)CC#Cc1ccc([C@@H]2[C@H](CO)N3CCCCN(S(=O)(=O)c4ccccc4)C[C@@H]23)cc1	5	nt
C/C=C/c1ccc2c(c1)O[C@@H](CN(C)C(=O)Cc1cccnc1)[C@H](C)CN([C@@H](C)CO)S2(=O)=O	6	46*
O=C(CN1CCOCC1)N[C@H]1CC[C@@H](CCNC(=O)Nc2cc(F)ccc2F)O[C@@H]1CO	2	0
COc1ccc(C(=O)NC(c2c(C)[nH]n(-c3ccccc3)c2=O)(C(F)(F)F)C(F)(F)F)cc1	nt	0
Cc1ccc(S(=O)(=O)NCC[C@H]2CC[C@@H](NC(=O)CC3CC3)[C@H](CO)O2)cc1	1	0
C/C(=C\C(=O)O)CCC1C(C)(O)CCC2C(C)(CO)CCCC12C (stereo not drawn)	nt	2
Cc1ccc(NC(=O)CSc2c(C)n[nH]c2C)cc1Cl	nt	0
Cc1nc(SCC(=O)c2ccccc2)c2sc3nc4c(cc3c2n1)COC(C)(C)C4	nt	1
O=C(N[C@H]1CC[C@H](CCNS(=O)(=O)Cc2ccccc2)O[C@H]1CO)c1ccc2c(c1)OCO2	35*	5
CCC(=O)N(C)C[C@@H]1Oc2cc(C#Cc3ccccc3)ccc2S(=O)(=O)N([C@@H](C)CO)C[C@@H]1C	34*	11
COCC(=O)N(C)C[C@H]1Oc2ncc(C#Cc3cccnc3)cc2C(=O)N([C@@H](C)CO)C[C@@H]1C	7	1
COc1ccc(S(=O)(=O)Nc2ccc3c(c2)CC(=O)N([C@H](C)CO)C[C@H](C)[C@@H](CN(C)S(=O)(=O)c2ccc(F)cc2)O3)cc1	27*	-3
COc1ccc(C(Nc2ccccn2)c2cc(Cl)c3cccnc3c2O)cc1[N+](=O)[O-] (stereo not drawn)	nt	0
SMILES	GASC1 inh	IDH1 mut inh
Cc1cc(O)c(Cc2c(O)cc(C)oc2=O)c(=O)o1	nt	0
Cc1cc(Oc2coc3cc(OCC(=O)Nc4ccccc4F)ccc3c2=O)cc(C)c1Cl	nt	0
COc1ccc(C#Cc2cnc3c(c2)C(=O)N([C@H](C)CO)C[C@H](C)[C@H](CN(C)C)O3)cc1OC	29*	-1
COc1ccc(S(=O)(=O)N(C)C[C@@H]2Oc3ccc(NS(=O)(=O)c4ccc(F)cc4)cc3CC(=O)N([C@@H](C)CO)C[C@@H]2C)cc1	1	-1
COc1ccc(-c2ccc3c(c2)O[C@H](CN(C)C(C)=O)[C@@H](C)CN([C@H](C)CO)S3(=O)=O)cc1	56*	54*
COC(=O)C1=C(C)Nc2ncnn2C1c1ccccc1[N+](=O)[O-] (stereo not drawn)	nt	1
O=C(CNC(=O)c1ccco1)Nc1cccc(C(F)(F)F)c1	nt	0
CN(C)C(=O)C[C@@H]1C[C@@H]2c3cc(NC(=O)Nc4ccccc4F)ccc3O[C@@H]2[C@@H](CO)O1	36*	39*
Cc1cccc(OCC(=O)Nc2c[nH]c(=O)[nH]c2=O)c1C	nt	1
O=C(O)CCCCCC(=O)N/N=C/c1cc(O)ccc1Br	nt	5
CCc1ccc(OCC(=O)Nc2ccccc2C(N)=O)c(Br)c1	nt	0
C[C@@H]1CN([C@@H](C)CO)S(=O)(=O)c2ccc(C3=CCCCC3)cc2O[C@@H]1CN(C)C(=O)Cc1ccncc1	-2	nt
CCn1c(SCC(=O)Nc2c(F)cc(F)cc2Br)nnc1-c1ccccc1F	nt	0
C[C@H](CO)N1C[C@H](C)[C@@H](CN(C)Cc2ccncc2)Oc2c(NC(=O)c3nc4ccccc4s3)cccc2C1=O	-3	35*

Screening data from PubChem.
